This is a sample that favours compounds with a hit; in the whole collection about 6.7% have one here.
T cruzi inh: inhibitors of intracellular T. cruzi growth, primary screen, luminescence, NIH3T3 host cells. inhibition, % (concentration not given with the values). hit rate 1.4% among 300,000. T. cruzi beta-gal in NIH3T3, 90 h;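 active means mean inhibition across valid replicates above about 55%, limit read from the data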;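 further: signal also drops with host cell toxicity which is not excluded here; 0% = plate median of DMSO wells and 100% = zero luminescence signal; higher percent means less beta-gal luminescence so fewer parasites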
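System: mouse NIH/3T3 fibroblasts infected with β-gal-expressing T. cruzi Tulahuen C4 / Input: NIH/3T3 cells, 5,000 per well / Buffer or medium: Low-serum DMEM with 2% FBS / Probe or stimulus: 5000 reporter trypomastigotes per well / Schedule: ≥90 h infection period, 3 h prior cell attachment / Measured by: GalScreen luminescence, 60 min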
Beta apoptosis: inhibitors of cytokine-induced beta cell apoptosis, primary screen, luminescence; INS-1E cytokine-induced death, ATP luminescence, 48 h; percent of positive-control rescue, neutral wells zero; hit rate 0.8% among 300,000; protection from apoptosis, % (test concentration not listed); AID 435005, 2010;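 active means Every replicate reaches about 75%, or at least half do and their mean reaches it too, limit read from the data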;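 further: 0% = cytokine-treated negative control wells and 100% = positive control rescue; higher means more ATP so stronger rescue from cytokine killing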
PREPL inhibitor: PREPL enzyme inhibitors, primary screen, biochemical, fluorescence polarization. Prolyl endopeptidase-like (Homo sapiens), Q4J6C6. recombinant PREPL, fluorescence polarization activity-based probe. inhibition, % at 5.96 µM. hit rate 0.68% among 320,000. AID 2751, 2010; in the data active means inhibition above about 43%;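 further: 0% = enzyme with DMSO and 100% = wells lacking enzyme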
Target sequence (Q4J6C6 whole entry, looked up): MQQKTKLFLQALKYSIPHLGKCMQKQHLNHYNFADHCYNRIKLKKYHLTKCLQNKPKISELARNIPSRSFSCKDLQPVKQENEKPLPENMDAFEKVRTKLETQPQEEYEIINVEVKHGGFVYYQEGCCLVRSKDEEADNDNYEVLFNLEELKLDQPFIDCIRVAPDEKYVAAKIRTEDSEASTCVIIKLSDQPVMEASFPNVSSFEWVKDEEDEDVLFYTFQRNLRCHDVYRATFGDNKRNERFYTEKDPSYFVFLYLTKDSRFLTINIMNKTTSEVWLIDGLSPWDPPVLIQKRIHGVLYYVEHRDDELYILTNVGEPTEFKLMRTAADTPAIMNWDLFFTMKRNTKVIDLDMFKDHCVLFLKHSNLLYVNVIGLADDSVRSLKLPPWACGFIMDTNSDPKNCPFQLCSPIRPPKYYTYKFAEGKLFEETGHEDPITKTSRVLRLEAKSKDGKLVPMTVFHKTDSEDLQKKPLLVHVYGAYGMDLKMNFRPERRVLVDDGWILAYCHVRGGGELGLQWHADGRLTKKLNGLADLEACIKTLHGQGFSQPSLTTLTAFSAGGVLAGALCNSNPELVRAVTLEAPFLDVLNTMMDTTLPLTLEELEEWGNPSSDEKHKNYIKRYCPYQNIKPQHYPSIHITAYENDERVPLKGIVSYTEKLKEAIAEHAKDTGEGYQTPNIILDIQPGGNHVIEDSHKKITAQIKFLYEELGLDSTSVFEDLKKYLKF
CSC inhib: cancer stem cell viability inhibitors, primary screen, luminescence. AID 2717, 2010. hit rate 1.1% among 300,000. inhibition, % at 7.5 µM. cancer stem cell-like cells viability; in the data active means inhibition above about 75%; tested in HMLE shEcad cells
NR3A LBD binder: binders of NR3A ligand-binding domain, primary screen, biophysical, differential scanning fluorimetry, uHTS. Glutamate receptor ionotropic, NMDA 3A (GRIN3A) ligand-binding domain. NR3A LBD differential scanning fluorimetry, Tm shift; 0% = protein alone, 100% = glycine-bound protein. Tm shift relative to glycine control, % at 25 µM. hit rate 2.5% among 340,000;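 active means melting temperature shift of at least 10% of the positive control shift, at one fixed dose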
CHOP inhibitor: inhibitors of CHOP promoter induction, primary screen, cell-based, unfolded protein response, luciferase reporter; CHO-K1 CHOP-promoter luciferase, tunicamycin-induced, 15-18 h; inhibition, % at 10 µM; hit rate 3.8% among 220,000; AID 2732, 2010;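 active means compounds that reduced the stress-induced luciferase reporter signal by more than about 70% of percent inhibition, limit read from the data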;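 further: 0% = tunicamycin plus vehicle and 100% = wells without tunicamycin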
* = called active by the depositor; . = no result given.

SMILES	T cruzi inh	Beta apoptosis	PREPL inhibitor	CSC inhib	NR3A LBD binder	CHOP inhibitor
CCCC(=O)Nc1ccc2oc(-c3ccc(OC)c(Br)c3)nc2c1	25	12	-11	16	2	96*
Cc1ccc([N+](=O)[O-])cc1S(=O)(=O)NCc1cccnc1	5	-6	-4	-16	4	-20
Cc1ccc(-n2[nH]c(C)c(C=Nc3ccc(Br)cn3)c2=O)cc1	-2	7	-1	20	-1	80*
Clc1ccc(-c2cn3cc(Br)ccc3n2)cc1Cl	-12	5	-47	19	-26	66
CCn1c(SCC(=O)N2CCCc3ccccc32)nc2c1c(=O)n(C)c(=O)n2C	25	-4	1	-9	-1	19
COc1cc(OC)cc(C(=O)OCc2cc3ccccc3[nH]c2=O)c1	-18	-4	-11	.	0	85*
Nc1cc(C(=O)OCC(=O)NNC(=O)c2cccs2)ccc1Cl	-15	-1	0	-3	6	.
O=C(NNC(=O)c1ccncc1)Nc1ccc(Br)cc1	.	.	.	.	14*	.
O=C1c2ccccc2C(=O)N1SC1CCCCC1	-6	7	10	4	5	72*
Nc1sc(-c2ccccc2)n[n+]1Cc1cccc2cccnc12	60*	10	-3	11	-2	38
Cc1ccc(NCC(=O)N/N=C/c2ccc(-c3cccc(C(F)(F)F)c3)o2)cc1	-6	-7	11	6	25*	81*
O=C(COc1ccc2c3c(c(=O)oc2c1)CCCC3)N1CCN(c2ccccc2)CC1	10	-1	-64	4	0	.
CCC(C)Sc1cccc(-c2nc3ccc(C)cn3c2NC2CCCCC2)c1 (stereo unspecified)	20	57	0	7	-30	.
COc1ccccc1C(=O)NCC(=O)NCc1cc(=O)n(C)c(=O)n1C	-5	-4	7	-9	-2	.
CC(C)(Sc1ccc(CCN(CCCCC2CCCCC2)C(=O)NC2CCCCC2)cc1)C(=O)O	.	-1	5	99*	-1	-4
O=C(COc1ccc(/C=N/NC(=O)C(=O)N2CCCCCC2)cc1)Nc1ccccc1Cl	0	-2	31	1	-8	21
CCCn1c(SCC(=O)N2N=C3/C(=C/c4ccc(OC)cc4)CCCC3C2c2ccc(OC)cc2)n[nH]c1=O (stereo unspecified)	27	-19	38	1	1	71*
CN(C)CCCN(C(=O)c1ccc(S(=O)(=O)N(C)C)cc1)c1nc2cc3c(cc2s1)OCO3	4	-4	24	-7	2	11
Cc1cccc(OCC(O)Cn2c(=N)n(Cc3ccccc3)c3ccccc32)c1 (stereo unspecified)	19	1	-14	27	0	35
Cc1ccc(CNC(=O)NC23CC4CC(CC(C4)C2)C3)cc1	2	5	4	2	-2	20
COc1ccc(-c2cc(C(F)(F)F)nc(SCC(=O)NCc3cccs3)n2)cc1	47	4	-16	.	-15	70*
COc1ccc(OC)c(C(=O)Nc2c(O)ccc3ccccc23)c1	3	-2	0	0	3	.
Cn1c(N)c(C(=O)CSc2nc(N)cc(N)n2)c(=O)n(C)c1=O	-12	-1	14	4	0	14
O=C(Cc1cccc2ccccc12)NCCc1ccccc1	-5	-4	-5	-4	0	.
C#Cc1cccc(C(=O)NC2CCCN(C3Cc4ccccc4C3)C2)c1 (stereo unspecified)	41	2	-28	-9	0	.
SMILES	T cruzi inh	Beta apoptosis	PREPL inhibitor	CSC inhib	NR3A LBD binder	CHOP inhibitor
COc1ccccc1NC(=O)COC(=O)C1=NN(c2ccccc2)C(=O)CC1	.	-4	20	-10	-2	.
Nc1ncnc2c1ncn2[C@@H]1O[C@H](COP(=O)(O)OP(=O)(O)OP(=O)(O)OP(=O)(O)OC[C@@H]2O[C@H](n3cnc4c(N)ncnc43)C(O)[C@@H]2O)[C@H](O)C1O (stereo partly specified)	.	.	.	.	.	19
O=C(O)CCn1cc(/C=C2\NC(=S)N(c3ccccc3)C2=O)c(-c2ccc(Br)cc2)n1	7	.	-3	-4	-1	6
O=C(N/N=C/c1sc(N2CCOCC2)nc1-c1ccccc1)c1cccc(S(=O)(=O)N2CCOCC2)c1	37	113*	28	24	1	-72
CC(=O)c1ccc(NC(=O)/C=C/c2ccc(C)cc2)cc1	-9	-2	10	9	20*	19
CCOC(=O)C1=C(c2ccccc2)NC(SCC(=O)Nc2cccc(C)c2)=C(C#N)C1c1ccco1 (stereo unspecified)	29	-3	9	16	5	99*
OCCN(CCO)CC(O)COc1ccc(C23CC4CC(CC(C4)C2)C3)cc1 (stereo unspecified)	7	0	-7	78*	-1	27
CC(=O)Nc1ccc(NC(=O)CSc2nnc(NC(=O)c3ccco3)s2)cc1	-6	-1	2	-23	16*	.
Cc1c(C#N)c(O)n(CCO)c(=O)c1N=Nc1ccc2c(c1)COC2=O	10	14	0	-5	-1	94*
Cc1ccc(C(=O)Cn2nnc3c(sc4nc5c(c(-c6ccccc6)c43)CCC5)c2=O)cc1	12	1	-2	86*	0	3
O=C(C1=C[C@H](C2CCCCC2)C[C@H](OCCCCO)O1)N1CCN(Cc2ccc3c(c2)OCO3)CC1	56*	4	20	13	0	12
CN(C)c1ncc(CN2CCC(CO)(CCCc3ccccc3)CC2)s1	56*	-6	17	-1	0	-11
CCC(C)c1ccc(S(=O)(=O)N2CCN(C(=O)c3ccc(Cl)c(S(=O)(=O)N4CCOCC4)c3)CC2)cc1 (stereo unspecified)	.	.	.	.	1	.
Cc1ccc2[nH]c(=O)c(CN(CCCN(C)C)C(=O)Nc3ccc(Cl)cc3)cc2c1	27	-1	-42	16	0	1
Cc1c(C(=O)N(Cc2ccccc2)C(C)C)oc2ccc(S(=O)(=O)N3CCOCC3)cc12	11	90*	7	7	-3	.
Cc1cc(C(=O)CSc2nc3ccccc3c(=O)[nH]2)c(C)n1CC1CCCO1 (stereo unspecified)	24	50	-1	10	-1	44
CC(NS(=O)(=O)c1cc2c3c(c1)CCC(=O)N3CCC2)c1ccccc1 (stereo unspecified)	-9	0	-3	.	1	.
Cc1nc(N)nc(N)c1CCCc1ccc(Cl)c(Cl)c1	62*	5	16	66	0	.

Screens as filed in PubChem.
